Consider 2 molecules from ChEMBL document CHEMBL1141109, “Synthesis of an estrogen receptor beta-selective radioligand: 5-[18F]fluoro-(2R,3S)-2,3-bis(4-hydroxyphenyl)pentanenitrile and comparison of in vivo distribution with 16alpha-[18F]fluoro-17beta-estradiol” (J Med Chem, 2005).

Data set [1] is described as follows: Biodistribution of [18F]-FES in beta estrogen receptor knock out mouse thymus after 1 h; (n=3). It is filed as ADME, organism-based. The note with it: in vivo. In outline: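 Female βERKO mice in estrus were used because repeated swabbing had induced pseudopregnancy. They were fed estrogen-free chow. Each received 13 µCi [18F]FES in 100 µL 10% ethanol/saline and was sacrificed at 30 min, 1 h or 2 h (n = 3 each). Tissue uptake is given as %ID/g ± SD.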

The nature of data set [2]: Biodistribution of [18F]FES in alpha estrogen receptor knock out mouse spleen after 30 min; (n=3). It is filed as ADME, organism-based. The conditions noted are these: in vivo, 0.5 h.
The nature of data set [3]: Biodistribution of [18F]FES in alpha estrogen receptor knock out mouse thymus after 1 h; (n=3). The format is ADME, organism-based. The note with it: in vivo.
Data set [4] in a line: Biodistribution of [18F]FES in alpha estrogen receptor knock out mouse uterus after 2 h; (n=3). It is filed as ADME, organism-based. The note with it: in vivo.
The nature of data set [5]: Biodistribution of [18F]FEDPN in beta estrogen receptor knock out mouse uterus after 1 h; (n=3). The format is ADME, organism-based. The note with it: in vivo. In short, it runs like this:
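αERKO and βERKO mice were fed estrogen-free chow and staged by daily vaginal smears. Mice in a nonestrous stage each received 11 µCi tracer in 130 µL 10% ethanol/saline. Organs were taken at 30 min, 1 h or 2 h and gamma-counted. Uptake is expressed as %ID/g ± SD, three animals per point.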

Data set [6] in a line: Biodistribution of [18F]FEDPN in beta estrogen receptor knock out mouse muscle after 2 h; (n=3). It is filed as ADME, organism-based, Muscle tissue. The conditions noted are these: in vivo. In outline:
(§1)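 αERKO and βERKO mice, staged by daily vaginal smears and kept on estrogen-free chow, were studied in a nonestrous stage. Each mouse received 11 μCi of tracer in 130 μL of 10% ethanol/saline. Mice were killed at 30 min, 1 h or 2 h (n = 3 each). Organs were removed, blotted, weighed and gamma-counted against an injectate standard. Uptake is given as %ID/g ± SD.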

Data set [7] in a line: Biodistribution of [18F]-FEDPN in rat kidney after 1 hr block when given in tail vein; (n=5). The format is ADME, organism-based. The conditions noted are these: in vivo, iv. In short, it runs like this: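 Immature female Sprague–Dawley rats (<25 days old) anesthetized with isoflurane/O2. Given 20 µCi tracer by tail vein in 150 µL of 20% ethanol/saline. […] Killed at 30 min, 1 h or 2 h. Blood and organs blotted, weighed and gamma-counted against a standard dilution of the injectate. Reported as %ID/g ± SD, n=5.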

A short description of data set [8]: Biodistribution of [18F]FEDPN in rat bone after 30 min when given in tail vein; (n=5). The format is ADME, organism-based, Bone element. The note with it: in vivo, iv, 0.5 h. In short, it runs like this: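 Immature female Sprague–Dawley rats (<25 days old) under isoflurane/O2 got 20 µCi tracer in 150 µL 20% ethanol/saline by tail vein. […] Rats were killed at 30 min, 1 h or 2 h. Organs were blotted, weighed and gamma-counted against an injectate standard. Data are %ID/g ± SD, five rats per point.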

Data set [9] is described as follows: Biodistribution of [18F]FEDPN in alpha estrogen receptor knock out mouse kidney after 2 h; (n=3). It is filed as ADME, organism-based. The conditions noted are these: in vivo. In short, it runs like this:
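ERKO female mice (αERKO or βERKO), rested 48 h after shipping, placed on estrogen-free chow, and staged by daily vaginal smears. Injected in a nonestrous stage with 11 µCi [18F]FEDPN in 130 µL of 10% ethanol/saline. Killed at 30 min, 1 h or 2 h. Organs counted and reported as %ID/g ± SD, three animals per point.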

Data set [10] in a line: Biodistribution of [18F]FEDPN in alpha estrogen receptor knock out mouse uterus after 30 min; (n=3). The format is ADME, organism-based. The note with it: in vivo, 0.5 h. In short, it runs like this:
as §1

Data set [11] in a line: Biodistribution of [18F]FEDPN in beta estrogen receptor knock out mouse lung after 2 h; (n=3). The format is ADME, organism-based. The conditions noted are these: in vivo. In outline: as §1

`C[C@]12CC[C@@H]3c4ccc(O)cc4CC[C@H]3[C@@H]1C[C@@H](F)[C@@H]2O` [FLUOROESTRADIOL]: the Biodistribution in data set [1] was found to be 0.92 %ID/g; in data set [2], 0.59 %ID/g; in [3], 0.21 %ID/g; in [4], 0.36 %ID/g.

Regarding `N#C[C@H](c1ccc(O)cc1)[C@@H](CCF)c1ccc(O)cc1`, the Biodistribution is 0.54 %ID/g in [5]; 0.27 %ID/g in data set [6]; 1.01 %ID/g in data set [7]; 2.12 %ID/g in data set [8]; 1.94 %ID/g in data set [9]; 1.11 %ID/g in data set [10]. In data set [11], this molecule yielded a Biodistribution of 0.44 %ID/g.
